How the values were obtained:
Adenosine receptor A3 = biological target: T1, Adenosine receptor A3 (Rattus norvegicus, UniProt P28647); assay: Binding affinity for adenosine A3 receptor of rat testis membrane using [3H](R)-PIA
T1 sequence (P28647 whole entry): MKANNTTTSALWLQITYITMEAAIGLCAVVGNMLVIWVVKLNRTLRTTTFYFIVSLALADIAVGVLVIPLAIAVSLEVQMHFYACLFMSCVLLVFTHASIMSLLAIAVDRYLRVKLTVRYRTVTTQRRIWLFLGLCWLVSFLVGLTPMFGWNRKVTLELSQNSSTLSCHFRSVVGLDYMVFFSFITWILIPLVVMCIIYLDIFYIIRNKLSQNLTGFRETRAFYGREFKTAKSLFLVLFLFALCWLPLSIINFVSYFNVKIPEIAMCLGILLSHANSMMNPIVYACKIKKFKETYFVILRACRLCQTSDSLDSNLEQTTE
How it was run: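 Rat testis membranes were labelled with [3H]-(R)-PIA for A3 binding, with 150 nM DPCPX present to block A1 receptors. Membrane preparation and assay followed an earlier published method. IC50 values were converted to Ki by Cheng–Prusoff and reported as mean ± S.E. of three experiments.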

Adenosine A2 receptor = Adenosine A2 receptor (Rattus norvegicus, UniProt P29276+P30543); assay: Binding affinity for adenosine A2 receptor of rat striatal membrane using [3H]CGS-21680
How it was run: (§1)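 Competition binding on rat membrane preparations: cerebral cortex for A1 with [3H]-CHA, striatum for A2 with [3H]-CGS 21680. Membrane preparation and assay followed an earlier published method. IC50 values were converted to Ki with the Cheng–Prusoff equation and reported as mean ± S.E. of three experiments.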

Adenosine receptor A1 = biological target: T2, Adenosine receptor A1 (Rattus norvegicus, UniProt P25099); assay: Binding affinity for adenosine A1 receptor of rat cerebral cortex membrane using [3H]CHA; format: tissue-based; how it was run: as §1
T2 sequence (P25099 whole entry): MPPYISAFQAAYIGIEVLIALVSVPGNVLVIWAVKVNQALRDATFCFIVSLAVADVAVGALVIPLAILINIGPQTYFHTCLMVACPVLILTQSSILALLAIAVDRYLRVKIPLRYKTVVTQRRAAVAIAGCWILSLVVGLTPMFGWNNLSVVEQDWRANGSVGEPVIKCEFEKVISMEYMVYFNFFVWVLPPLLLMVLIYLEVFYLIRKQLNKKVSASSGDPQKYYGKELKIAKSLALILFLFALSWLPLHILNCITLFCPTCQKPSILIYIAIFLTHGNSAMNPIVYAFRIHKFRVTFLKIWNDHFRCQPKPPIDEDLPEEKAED

Structure (SMILES) | Ki (Adenosine receptor A3) [nM] | Ki (Adenosine A2 receptor) [µM] | Ki (Adenosine receptor A1) [nM]
CCNC(=O)[C@H]1OC(n2cnc3c(NCCCCCCCCCCCCNS(=O)(=O)c4cccc5c(N(C)C)cccc45)ncnc32)[C@H](O)[C@@H]1O (stereo partly drawn) | 2500 | > 10 | 3400
CCNC(=O)[C@H]1OC(n2cnc3c(NCCCCNS(=O)(=O)c4cccc5c(N(C)C)cccc45)ncnc32)[C@H](O)[C@@H]1O (stereo partly drawn) | 2000 | 9.5 | 70
CCNC(=O)[C@H]1OC(n2cnc3c(NCCCCCCCCCCNS(=O)(=O)c4cccc5c(N(C)C)cccc45)ncnc32)[C@H](O)[C@@H]1O (stereo partly drawn) | 1100 | > 10 | 234

The remaining lines, values ahead:

Ki (Adenosine receptor A3) [nM] | Ki (Adenosine A2 receptor) [µM] | Ki (Adenosine receptor A1) [nM] | Structure (SMILES)
1800 | 4.3 | 42 | CCNC(=O)[C@H]1OC(n2cnc3c(NCCCNS(=O)(=O)c4cccc5c(N(C)C)cccc45)ncnc32)[C@H](O)[C@@H]1O (stereo partly drawn)
252 | > 10 | 111 | CCNC(=O)[C@H]1OC(n2cnc3c(NCCCCCCCCNS(=O)(=O)c4cccc5c(N(C)C)cccc45)ncnc32)[C@H](O)[C@@H]1O (stereo partly drawn)
3600 | 4.3 | 27 | CCNC(=O)[C@H]1OC(n2cnc3c(NCCCCCCNS(=O)(=O)c4cccc5c(N(C)C)cccc45)ncnc32)[C@H](O)[C@@H]1O (stereo partly drawn)

Reference: ChEMBL document CHEMBL1131270, “Fluorescent probes for adenosine receptors: synthesis and biology of N6-dansylaminoalkyl-substituted NECA derivatives” (Bioorg Med Chem Lett, 1998)
